Screening results: PubChem, Broad Institute
Rtt109 Vps75 = inhibitors of C. albicans Rtt109/Vps75 HAT, primary screen, biochemical, ThioGlo CoA-SH fluorescence, plate reader | purified Rtt109/Vps75, 4 h | inhibition, % at 34.9 µM | actives 0.16% (n = 330,000) | AID 540336, 2011;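 active = inhibition of at least 50% in every replicate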
DYRK1A inh = rat Dyrk1A kinase inhibitors, primary screen, biochemical, single point, plate reader; Dual specificity tyrosine-phosphorylation-regulated kinase 1A (Rattus norvegicus), Q63470; ADP-Glo luminescence, NFATc1 peptide; inhibition, % at 12.5 µM; actives 0.43% (n = 310,000); in the data active = inhibition above about 50%;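 also: plate controls were vehicle with enzyme for no effect and no enzyme for full effect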
dFosB act-1 = activators of delta FosB homodimer, primary screen, biochemical, fluorescence polarization, TAMRA-CDK5 oligo, single point; Protein FosB (Mus musculus), P13346; purified delta FosB; percent of positive-control signal above neutral wells; activation, % at 25 µM; actives 0.99% (n = 340,000); AID 493131, 2011;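 active = mean activation above about 17%, with every replicate also reaching it, limit read from the data, passing the limit was not always enough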
Target sequence (P13346 whole entry, looked up): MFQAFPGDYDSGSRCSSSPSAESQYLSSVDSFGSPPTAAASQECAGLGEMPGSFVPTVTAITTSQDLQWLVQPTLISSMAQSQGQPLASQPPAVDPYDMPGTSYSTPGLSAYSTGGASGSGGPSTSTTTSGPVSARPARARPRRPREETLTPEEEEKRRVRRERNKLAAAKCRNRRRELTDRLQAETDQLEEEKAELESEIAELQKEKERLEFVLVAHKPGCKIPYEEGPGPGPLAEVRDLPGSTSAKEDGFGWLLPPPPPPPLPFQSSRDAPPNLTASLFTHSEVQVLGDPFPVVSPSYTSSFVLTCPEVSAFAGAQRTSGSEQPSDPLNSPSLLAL
CAL PDZ FP-1 = CAL PDZ peptide-binding inhibitors, primary screen, biochemical, fluorescence polarization, Cer-tagged CAL PDZ, HTS | Golgi-associated PDZ and coiled-coil motif-containing protein (Homo sapiens), Q9HD26 | purified CAL PDZ, TMR-peptide fluorescence polarization, 1 h | inhibition, % at 20 µM | actives 0.02% (n = 330,000);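 active = highest replicate inhibition of at least 40%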;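 also: plate controls were DMSO neutral control wells for no effect and unlabeled competitor peptide control wells for full effect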
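Read-out basis: mP drop reported as inhibition | Assay system: Tagged CAL PDZ protein CerCALP, purified | Benchmarks: Unlabelled peptide for full inhibition, DMSO wells as neutral | Schedule: 1 h incubation at room temperature before polarization reading | Buffer or medium: Sodium phosphate/NaCl buffer pH 7.4 with TCEP, IgG, Thesit | Doses: Single point, 20 µM | Measured by: Fluorescence polarization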
CDK5 p35 inh = inhibitors of human CDK5/p35 kinase, primary screen, biochemical, single concentration | Recombinant CDK5/p35, ADP-Glo luminescence, 60 min | AID 488839, 2010 | Cyclin-dependent kinase 5 (Homo sapiens) + Cyclin-dependent kinase 5 activator 1 (Homo … | inhibition, % at 10 µM | actives 0.01% (n = 330,000);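 active = highest replicate inhibition of at least 50% and at least 75% of replicates reaching 50%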;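 also: plate controls were DMSO neutral control for no effect and GW8510 at 10 µM for full effect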
CAL PDZ FP-2 = untagged CAL PDZ binding inhibitors, primary screen, biochemical, fluorescence polarization, HTS | purified CAL PDZ, TMR-peptide fluorescence polarization, 1 h | actives 0.92% (n = 300,000) | Golgi-associated PDZ and coiled-coil motif-containing protein (Homo sapiens), Q9HD26 | inhibition, % at 24.9 µM;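 active = mean inhibition of at least 30% with at least half of replicates also reaching 30%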;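 also: 0% = DMSO neutral control and 100% = excess unlabeled competitor peptide PRC23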
dFosB act-2 = activators of mouse delta FosB DNA binding, confirmation, biochemical, fluorescence polarization, TAMRA-CDK5 oligo, cherry-picked samples. 2,400 tested, under 10 active. shares compounds with dFosB act-1. purified delta FosB; normalised: neutral wells 0, positive control 100. activation, % at 24.9 µM. AID 588690, 2011;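 active = highest replicate activation at or above 34% and every replicate reaching that threshold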;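 also: higher polarization means more probe DNA bound by delta FosB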
An asterisk follows results filed as active. Sampled rows, rich in hits. Any-hit rate of the full collection: about 2.2%.

What do the screens show for `Cc1ccc(-n2nnnc2SCC(=O)Nc2ccc3c(c2)COC3=O)cc1C`?
Rtt109 Vps75: -2; DYRK1A inh: -5; dFosB act-1: 54*; CAL PDZ FP-1: -2; CDK5 p35 inh: -1; CAL PDZ FP-2: 1; dFosB act-2: -3

How did COC(=O)C1=C(CCc2ccccc2)NC(=O)NC1c1ccc(Cl)cc1 (stereo not given) do in these assays?
Rtt109 Vps75: 5; DYRK1A inh: 3; dFosB act-1: -8; CAL PDZ FP-1: 0; CDK5 p35 inh: 0; CAL PDZ FP-2: -1

Results for O=C(COc1ncnc2ccccc12)Nc1cc([N+](=O)[O-])ccc1Cl ?
Rtt109 Vps75: -5; DYRK1A inh: 0; dFosB act-1: 21*; CAL PDZ FP-1: 0; CDK5 p35 inh: -5; CAL PDZ FP-2: -2; dFosB act-2: -1

How did O=C(Cn1nc(-c2ccccc2)ccc1=O)Nc1ccc(-n2cnnn2)cc1 do in these assays?
Rtt109 Vps75: -12; DYRK1A inh: 1; dFosB act-1: 58*; CAL PDZ FP-1: -1; CDK5 p35 inh: 2; CAL PDZ FP-2: -4; dFosB act-2: 2

Results for Oc1ccc(C[C@H]2CNC(=S)N2CC2CCCN2C[C@H](Cc2ccccc2)N2C[C@H](Cc3ccc(O)cc3)N(CCc3ccccc3)C2=S)cc1 (stereo not given in full) ?
Rtt109 Vps75: 6; dFosB act-1: 67*; CAL PDZ FP-1: 2; CDK5 p35 inh: 0; CAL PDZ FP-2: 2; dFosB act-2: 1

Results for O=C(Oc1coc(CSc2nnc(NC(=O)C3CC3)s2)cc1=O)c1ccccc1 ?
Rtt109 Vps75: -3; DYRK1A inh: 4; dFosB act-1: 23*; CAL PDZ FP-1: 0; CDK5 p35 inh: 0; CAL PDZ FP-2: -2; dFosB act-2: -11

Results for CCOc1cc2[nH]c(=O)n(Cc3ccc(C(=O)NCCCN4CCC(C)CC4)cc3)c(=O)c2cc1OCC ?
Rtt109 Vps75: 23; dFosB act-1: 26*; CAL PDZ FP-1: -5; CDK5 p35 inh: 3; CAL PDZ FP-2: -9; dFosB act-2: 4

How did O=C(CSc1ccccc1F)Nc1ccc(N2CCOCC2)cc1 do in these assays?
Rtt109 Vps75: 11; DYRK1A inh: 2; dFosB act-1: -7; CAL PDZ FP-1: 0; CDK5 p35 inh: 0

What do the screens show for `O=C(N/N=C/c1cc([N+](=O)[O-])ccc1Cl)c1ccc2nc[nH]c2c1`?
Rtt109 Vps75: -5; DYRK1A inh: -11; dFosB act-1: 35*; CAL PDZ FP-1: 1; CDK5 p35 inh: 1; dFosB act-2: 2

Results for Cc1ccc(NC(=O)CC2S/C(=N/N=C/C=C/c3ccccc3)NC2=O)cc1Cl (stereo not given) ?
Rtt109 Vps75: 2; DYRK1A inh: 0; dFosB act-1: -13; CAL PDZ FP-1: 1; CDK5 p35 inh: -1; CAL PDZ FP-2: 0

What do the screens show for `N#C/C(=C\c1c[nH]c2ccccc12)C(=O)Nc1ncc(Cc2ccc(Cl)cc2Cl)s1`?
Rtt109 Vps75: -13; DYRK1A inh: 0; dFosB act-1: 31*; CAL PDZ FP-1: -3; CDK5 p35 inh: 1; CAL PDZ FP-2: -1; dFosB act-2: 1

What do the screens show for `O=C(CCc1ccccc1)N/N=C/c1cccc(O)c1`?
Rtt109 Vps75: 9; DYRK1A inh: 17; dFosB act-1: 1; CAL PDZ FP-1: -3; CDK5 p35 inh: 0; CAL PDZ FP-2: -4

What do the screens show for `C[C@@]12C(=O)Nc3ccc(Cl)cc3C(=O)N1[C@H]1c3cc(Br)ccc3OC[C@@H]1[C@@H]2c1ccccc1`?
Rtt109 Vps75: -8; DYRK1A inh: 3; dFosB act-1: -3; CAL PDZ FP-1: -1; CDK5 p35 inh: -1; CAL PDZ FP-2: -1

How did C=CCC1S/C(=N/N=C/c2cccs2)NC1=O (stereo not given) do in these assays?
Rtt109 Vps75: 4; DYRK1A inh: -1; dFosB act-1: 5; CAL PDZ FP-1: -3; CDK5 p35 inh: -1; CAL PDZ FP-2: -1

What do the screens show for `CCC(C)(C(=O)NC1CCCCC1)N(C(=O)CNC(C)=O)c1c(C)n(C)n(-c2ccccc2)c1=O` (stereo not given)?
Rtt109 Vps75: -2; DYRK1A inh: 0; dFosB act-1: 4; CAL PDZ FP-1: -2; CDK5 p35 inh: -1; CAL PDZ FP-2: 2

Results for O=C(CSCc1nc2c(nnn2Cc2ccc(F)cc2)c(=O)[nH]1)Nc1c(Cl)cc(Cl)cc1Cl ?
Rtt109 Vps75: 1; dFosB act-1: 29*; CAL PDZ FP-1: -1; CDK5 p35 inh: -1; CAL PDZ FP-2: -5; dFosB act-2: -2

What do the screens show for `COc1ccccc1CN1CCNC(=O)C1CC(=O)NCc1csc(C)n1` (stereo not given)?
Rtt109 Vps75: 6; DYRK1A inh: -3; dFosB act-1: -13; CAL PDZ FP-1: -2; CDK5 p35 inh: 1; CAL PDZ FP-2: -2

What do the screens show for `COc1ccc(NC(=O)O/N=C/c2ccccc2Cl)cc1`?
Rtt109 Vps75: 10; DYRK1A inh: -2; dFosB act-1: 6; CAL PDZ FP-1: -1; CDK5 p35 inh: 1; CAL PDZ FP-2: -6

Results for Cc1ccc(NC(=O)c2nnn(CC(=O)Nc3ccc4c(c3)OCO4)c2N)cc1C ?
Rtt109 Vps75: 1; DYRK1A inh: 0; dFosB act-1: 46*; CAL PDZ FP-1: -2; CDK5 p35 inh: -1; CAL PDZ FP-2: -4; dFosB act-2: -1

What do the screens show for `CCOC(=O)C(C#N)=CN1CCNc2ccccc21`?
Rtt109 Vps75: -1; DYRK1A inh: -3; dFosB act-1: -10; CAL PDZ FP-1: 0; CDK5 p35 inh: 0; CAL PDZ FP-2: 2

How did O=C(COc1ncnc2ccc(Br)cc12)NCc1ccco1 do in these assays?
Rtt109 Vps75: -5; DYRK1A inh: 7; dFosB act-1: 22*; CAL PDZ FP-1: -1; CDK5 p35 inh: 1; CAL PDZ FP-2: 9; dFosB act-2: -7

How did Cn1cc(Cl)c(C(=O)Nc2nc3ccc(Cl)cc3s2)n1 do in these assays?
DYRK1A inh: 8; dFosB act-1: 24*; CAL PDZ FP-1: -3; CDK5 p35 inh: 1; CAL PDZ FP-2: -3; dFosB act-2: -2
